For orientation: MIC means the lowest concentration that inhibits growth of the organism. A low value points to greater potency. One may read the ED50 as the midpoint of the dose-response relation. Low values mean an effect at a small dose, high ones a need for a large dose.

We go through 22 compounds from ChEMBL document CHEMBL1122526, “Pyridonecarboxylic acids as antibacterial agents. 4. Synthesis and antibacterial activity of 7-(3-amino-1-pyrrolidinyl)-1-ethyl-6-fluoro-1,4 -dihydro-4-oxo-1,8-naphthyridine-3-carboxylic acid and its analogues” (1984).

In brackets after ≈: the same amount, converted by molar mass. Some results are limits rather than exact numbers.

What all share (type): functional
The test system of assay [1] is Escherichia coli. In words: In vitro antibacterial activity against Escherichia coli NIHJ JC-2.
For assay [2], the system named is Pseudomonas aeruginosa. Nature of the assay: in vitro antibacterial activity against Pseudomonas aeruginosa Tsuchijima.
Assay [3] deals with Staphylococcus aureus. Nature of the assay: In vitro for antibacterial activity against Staphylococcus aureus 209P JC-1.
Assay [4] concerns Escherichia coli. Nature of the assay: Compound was evaluated in vivo for oral antibacterial activity against Escherichia coli P-5101 at a dose of 9E6. In a few lines: (§1)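 Mice were given a systemic infection and then treated by the oral route. Challenge doses in cells per mouse were 5 × 10^8 for S. aureus 50774, 9 × 10^6 for E. coli P-5101 and 4 × 10^3 for P. aeruginosa 12. The protective dose is given in mg/kg.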

Assay [5] concerns Pseudomonas aeruginosa. Nature of the assay: Compound was evaluated in vivo for oral antibacterial activity iagainst Pseudomonas aeruginosa 12 at a dose of 4E3. In a few lines: as §1
Assay [6] concerns Staphylococcus aureus. Nature of the assay: Compound was evaluated in vivo for oral antibacterial activity against Staphylococcus aureus 50774 at a dose of 5E8. In a few lines: as §1
Assay [7] relates to Pseudomonas aeruginosa. Nature of the assay: Compound was evaluated in vivo for oral antibacterial activity against Pseudomonas aeruginosa 12 at a dose of 4E3. The essentials:
as §1

On to `CCn1cc(C(=O)O)c(=O)c2cc(F)c(N3CCC(N(C)C(C)=O)C3)nc21` (stereo unspecified), for which the results for the MIC against Escherichia coli [1], with Pseudomonas aeruginosa [2] and in the assay on Staphylococcus aureus [3] were 6.25 µg/mL (≈ 16.6 µM), 25 µg/mL (≈ 66.4 µM) and 0.78 µg/mL (≈ 2.07 µM), respectively.

In the case of `CCn1cc(C(=O)O)c(=O)c2cc(F)c(N3CCC(NC(=O)c4ccccc4)CC3)nc21`, the MIC with Escherichia coli [1] was 12.5 µg/mL (≈ 28.5 µM); in the assay on Pseudomonas aeruginosa [2], greater than 100 µg/mL; against Staphylococcus aureus [3] it was 1.56 µg/mL (≈ 3.56 µM).

On to `CC(=O)NC1CCN(c2nc3c(cc2F)c(=O)c(C(=O)O)cn3CCF)C1` (stereo unspecified), for which the MIC with Escherichia coli [1] is 1.56 µg/mL (≈ 4.1 µM); against Pseudomonas aeruginosa [2], 25 µg/mL (≈ 65.7 µM); with Staphylococcus aureus [3], 1.56 µg/mL (≈ 4.1 µM).

Regarding `CCn1cc(C(=O)O)c(=O)c2cc(F)c(N3CCC(NC(C)=O)C3)nc21` (stereo unspecified), the MIC was found to be 6.25 µg/mL (≈ 17.2 µM) with Escherichia coli [1], 6.25 µg/mL (≈ 17.2 µM) against Pseudomonas aeruginosa [2] and 0.78 µg/mL (≈ 2.15 µM) against Staphylococcus aureus [3].

Turning to `CCn1cc(C(=O)O)c(=O)c2cc(F)c(N3CCC(N)CC3)nc21`, the MIC against Escherichia coli [1] was 0.2 µg/mL (≈ 0.598 µM); in the assay with Pseudomonas aeruginosa [2], 1.56 µg/mL (≈ 4.67 µM); against Staphylococcus aureus [3], 0.2 µg/mL (≈ 0.598 µM). For the same compound, the ED50 in the assay with Escherichia coli [4] is 6.3 mg/kg; in the assay on Pseudomonas aeruginosa [5], 16.2 mg/kg; with Staphylococcus aureus [6], greater than 25 mg/kg.

Consider `CCn1cc(C(=O)O)c(=O)c2cc(F)c(N3CCC(Cl)C3)nc21` (stereo unspecified), for which the MIC with Escherichia coli [1] was 0.39 µg/mL (≈ 1.15 µM); in the assay on Pseudomonas aeruginosa [2] it was 12.5 µg/mL (≈ 36.8 µM); against Staphylococcus aureus [3], 0.2 µg/mL (≈ 0.589 µM).

Consider `C=Cn1cc(C(=O)O)c(=O)c2cc(F)c(N3CCC(NCC(F)(F)F)C3)nc21` (stereo unspecified), for which the MIC against Escherichia coli [1] turned out to be 6.25 µg/mL (≈ 15.6 µM); with Pseudomonas aeruginosa [2] it was 100 µg/mL (≈ 250 µM); in the assay on Staphylococcus aureus [3] it was 1.56 µg/mL (≈ 3.9 µM).

Turning to `CCCNC1CCN(c2nc3c(cc2F)c(=O)c(C(=O)O)cn3CC)C1` (stereo unspecified), the MIC against Escherichia coli [1] is 6.25 µg/mL (≈ 17.2 µM); with Pseudomonas aeruginosa [2], greater than 100 µg/mL; against Staphylococcus aureus [3] it was 25 µg/mL (≈ 69 µM).

Regarding `CCn1cc(C(=O)O)c(=O)c2cc(F)c(N3CCCC(C(N)=O)C3)nc21` (stereo unspecified), the MIC against Escherichia coli [1] was found to be 12.5 µg/mL (≈ 34.5 µM); against Pseudomonas aeruginosa [2] it was 50 µg/mL (≈ 138 µM); with Staphylococcus aureus [3] it was 6.25 µg/mL (≈ 17.2 µM).

Take `C=Cn1cc(C(=O)O)c(=O)c2cc(F)c(N3CCC(N(C)C)C3)nc21` (stereo unspecified): the values for the MIC in the assay on Escherichia coli [1], in the assay on Pseudomonas aeruginosa [2] and against Staphylococcus aureus [3] were 0.39 µg/mL (≈ 1.13 µM), 3.13 µg/mL (≈ 9.04 µM) and 3.13 µg/mL (≈ 9.04 µM), respectively.

With `CCn1cc(C(=O)O)c(=O)c2cc(F)c(N3CC(OC)C3)nc21`, the results for the MIC in the assay on Escherichia coli [1], in the assay with Pseudomonas aeruginosa [2] and with Staphylococcus aureus [3] were 3.13 µg/mL (≈ 9.74 µM), 6.25 µg/mL (≈ 19.5 µM) and 0.78 µg/mL (≈ 2.43 µM), respectively.

For `C=Cn1cc(C(=O)O)c(=O)c2cc(F)c(N3CCC(N(C)C(C)=O)C3)nc21` (stereo unspecified), the MIC stood at 3.13 µg/mL (≈ 8.36 µM) in the assay with Escherichia coli [1], 25 µg/mL (≈ 66.8 µM) in the assay on Pseudomonas aeruginosa [2] and 1.56 µg/mL (≈ 4.17 µM) in the assay on Staphylococcus aureus [3].

For `CCn1cc(C(=O)O)c(=O)c2cc(F)c(N3CCC(O)C3)nc21` (stereo unspecified), the MIC turned out to be 0.78 µg/mL (≈ 2.43 µM) with Escherichia coli [1], 0.78 µg/mL (≈ 2.43 µM) with Pseudomonas aeruginosa [2] and 0.39 µg/mL (≈ 1.21 µM) against Staphylococcus aureus [3]. The ED50 in the assay with Escherichia coli [4] was 6.8 mg/kg; in the assay on Staphylococcus aureus [6] it was 5.5 mg/kg; with Pseudomonas aeruginosa [7] it was 42 mg/kg.

On to `CCn1cc(C(=O)O)c(=O)c2cc(F)c(N3CCC(NC(=O)C(F)(F)F)C3)nc21` (stereo unspecified), for which the values for the MIC against Escherichia coli [1], in the assay on Pseudomonas aeruginosa [2] and in the assay on Staphylococcus aureus [3] were 1.56 µg/mL (≈ 3.75 µM), 6.25 µg/mL (≈ 15 µM) and 0.78 µg/mL (≈ 1.87 µM), respectively.

`C=Cn1cc(C(=O)O)c(=O)c2cc(F)c(N3CCC(NC)C3)nc21` (stereo unspecified): the values for the MIC against Escherichia coli [1], against Pseudomonas aeruginosa [2] and with Staphylococcus aureus [3] were 0.1 µg/mL (≈ 0.301 µM), 0.78 µg/mL (≈ 2.35 µM) and 0.78 µg/mL (≈ 2.35 µM), respectively. Also, the ED50 was found to be 2 mg/kg with Escherichia coli [4], 1.6 mg/kg with Staphylococcus aureus [6] and 3.7 mg/kg with Pseudomonas aeruginosa [7].

For the compound `CCn1cc(C(=O)O)c(=O)c2cc(F)c(N3CC(O)C3)nc21`, the minimum inhibitory concentration (MIC) is 0.78 µg/mL (≈ 2.54 µM) in the assay with Escherichia coli [1], 3.13 µg/mL (≈ 10.2 µM) with Pseudomonas aeruginosa [2] and 0.78 µg/mL (≈ 2.54 µM) against Staphylococcus aureus [3].

With `CCNC1CCN(c2nc3c(cc2F)c(=O)c(C(=O)O)cn3CC)C1` (stereo unspecified), the MIC was 0.78 µg/mL (≈ 2.24 µM) against Escherichia coli [1], 3.13 µg/mL (≈ 8.98 µM) in the assay on Pseudomonas aeruginosa [2] and 0.78 µg/mL (≈ 2.24 µM) against Staphylococcus aureus [3].

As to `CCOC1CN(c2nc3c(cc2F)c(=O)c(C(=O)O)cn3CC)C1`, the figures for the MIC in the assay on Escherichia coli [1], with Pseudomonas aeruginosa [2] and against Staphylococcus aureus [3] were 3.13 µg/mL (≈ 9.33 µM), 25 µg/mL (≈ 74.6 µM) and 0.78 µg/mL (≈ 2.33 µM), respectively.

Take `CCn1cc(C(=O)O)c(=O)c2cc(F)c(N3CC(N4CCOCC4)C3)nc21`: the MIC in the assay with Escherichia coli [1] stood at 6.25 µg/mL (≈ 16.6 µM); with Pseudomonas aeruginosa [2], 50 µg/mL (≈ 133 µM); in the assay on Staphylococcus aureus [3], 1.56 µg/mL (≈ 4.14 µM).

Regarding `CCn1cc(C(=O)O)c(=O)c2cc(F)c(N3CCC(NC(N)=O)C3)nc21` (stereo unspecified), the MIC stood at 3.13 µg/mL (≈ 8.61 µM) in the assay with Escherichia coli [1], 25 µg/mL (≈ 68.8 µM) against Pseudomonas aeruginosa [2] and 6.25 µg/mL (≈ 17.2 µM) against Staphylococcus aureus [3].

As to `CCn1cc(C(=O)O)c(=O)c2cc(F)c(N3CCNCC3)nc21` [ENOXACIN], the MIC is 0.2 µg/mL (≈ 0.624 µM) against Escherichia coli [1], 0.78 µg/mL (≈ 2.44 µM) in the assay with Pseudomonas aeruginosa [2] and 0.78 µg/mL (≈ 2.44 µM) against Staphylococcus aureus [3]. Besides, the ED50 came out at 1.8 mg/kg in the assay on Escherichia coli [4], 10 mg/kg in the assay with Staphylococcus aureus [6] and 9 mg/kg in the assay with Pseudomonas aeruginosa [7].

With `CCn1cc(C(=O)O)c(=O)c2cc(F)c(N3CCC(N)C3)nc21` (stereo unspecified) [ESAFLOXACIN], the MIC against Escherichia coli [1] is 0.1 µg/mL (≈ 0.312 µM); in the assay on Pseudomonas aeruginosa [2], 0.39 µg/mL (≈ 1.22 µM); in the assay on Staphylococcus aureus [3], 0.2 µg/mL (≈ 0.624 µM). The ED50 with Escherichia coli [4] worked out at 1.7 mg/kg; in the assay on Staphylococcus aureus [6], 3 mg/kg; with Pseudomonas aeruginosa [7] it was 3.7 mg/kg.
